This is an account of results in ChEMBL document CHEMBL3352173, “Optimization of pyrrolamide topoisomerase II inhibitors toward identification of an antibacterial clinical candidate (AZD5099)” (J Med Chem, 2014).

Each structure is given as a SMILES string. In brackets after ≈: the same amount, converted by molar mass.

One data set deals with Haemophilus influenzae. The data set is described as follows: Antimicrobial activity against Haemophilus influenzae by broth microdilution/CLSI method. In kind it is functional. Particulars: Haemophilus influenzae; read-out: MIC. (Broth dilution looks for growth in wells or tubes with falling amounts of substance.)
The next data set addresses DNA gyrase subunit B (Staphylococcus aureus, UniProt P0A0K8). The data set is described as follows: Inhibition of ATPase activity of Staphylococcus aureus GyrB. In short, it runs like this:
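IC50 was determined against S. aureus GyrB in the routine screening assay. The enzyme concentration limits resolution below 10 nM.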

For a further data set, the system named is Streptococcus pneumoniae. Put plainly: Antibacterial activity against Streptococcus pneumoniae by broth microdilution/CLSI method. In kind it is functional. To be noted: Streptococcus pneumoniae; read-out: MIC.
In data set [1] the test system is Staphylococcus aureus. The data set is described as follows: Antimicrobial activity against methicillin-sensitive Staphylococcus aureus by broth microdilution/CLSI method. Particulars: Staphylococcus aureus; read-out: MIC. In kind it is functional.
The subject of data set [2] is Staphylococcus aureus. Put plainly: Antimicrobial activity against methicillin, quinolone-resistant Staphylococcus aureus by broth microdilution/CLSI method. In kind it is functional. Particulars: Staphylococcus aureus; read-out: MIC.
The test system of the next data set is Moraxella catarrhalis. Put plainly: Antimicrobial activity against Moraxella catarrhalis by broth microdilution/CLSI method. To be noted: Moraxella catarrhalis; read-out: MIC. In kind it is functional.
The test system of data set [3] is Escherichia coli. The data set is described as follows: Antimicrobial activity against wild-type Escherichia coli Eco523 by broth microdilution/CLSI method. In kind it is functional. To be noted: Escherichia coli, Eco523; read-out: MIC.
The subject of data set [4] is Escherichia coli. The data set is described as follows: Antimicrobial activity against Escherichia coli tolC- by broth microdilution/CLSI method. In kind it is functional. Particulars: Escherichia coli; read-out: MIC.
The nature of data set [5]: Octanol-phosphate buffer distribution coefficient, log D of the compound at pH 7.4 by shake flask method. In kind it is physicochemical.
A short description of data set [6]: Percentage unbound in human plasma. In kind it is ADME, cell-free.
Another data set concerns Streptococcus pyogenes. The data set is described as follows: Antimicrobial activity against Streptococcus pyogenes by broth microdilution/CLSI method. In kind it is functional.
Data set [7] can be described thus: Solubility of the compound. In kind it is physicochemical.

Sequence of DNA gyrase subunit B (P0A0K8 whole entry): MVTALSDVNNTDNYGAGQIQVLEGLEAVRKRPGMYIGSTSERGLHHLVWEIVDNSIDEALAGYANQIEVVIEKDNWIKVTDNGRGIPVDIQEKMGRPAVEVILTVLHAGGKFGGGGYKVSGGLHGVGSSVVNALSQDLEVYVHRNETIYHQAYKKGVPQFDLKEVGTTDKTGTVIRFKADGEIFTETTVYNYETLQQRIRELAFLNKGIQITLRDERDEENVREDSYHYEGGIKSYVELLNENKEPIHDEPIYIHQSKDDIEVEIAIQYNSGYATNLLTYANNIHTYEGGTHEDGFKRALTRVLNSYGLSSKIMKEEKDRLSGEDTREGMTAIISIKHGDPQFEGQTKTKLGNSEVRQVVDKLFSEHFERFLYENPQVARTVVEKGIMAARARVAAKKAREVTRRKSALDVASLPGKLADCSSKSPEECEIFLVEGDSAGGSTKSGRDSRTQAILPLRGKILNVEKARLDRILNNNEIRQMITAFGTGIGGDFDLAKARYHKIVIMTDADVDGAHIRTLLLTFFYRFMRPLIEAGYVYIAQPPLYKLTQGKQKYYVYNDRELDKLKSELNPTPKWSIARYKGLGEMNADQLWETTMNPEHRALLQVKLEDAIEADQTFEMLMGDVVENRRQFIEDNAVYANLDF

Turning to `CCO[C@H]1CN(c2ncc(C(=O)O)s2)CC[C@H]1NC(=O)c1[nH]c(C)c(Cl)c1Cl` (racemic), the MIC is 2 µg/mL (≈ 4.47 µM) with Haemophilus influenzae; 0.031 µg/mL (≈ 0.0693 µM) with Streptococcus pneumoniae; 1 µg/mL (≈ 2.24 µM) in the data set with Staphylococcus aureus [1]; 2 µg/mL (≈ 4.47 µM) in the data set with Staphylococcus aureus [2]; 0.13 µg/mL (≈ 0.291 µM) with Moraxella catarrhalis; > 8 µg/mL in the data set with Escherichia coli [3]. In the data set on Escherichia coli [4], the MIC was 1 µg/mL (≈ 2.24 µM). For the same molecule, the half-maximal inhibitory concentration (IC50) on DNA gyrase subunit B was < 10 nM. Besides, the pH-dependent lipophilicity (logD) in data set [5] stood at 0.67. Moreover, the free fraction (fraction unbound) in data set [6] was 0.031.
On to `Cc1[nH]c(C(=O)N[C@@H]2CCN(c3ncc(C(=O)O)s3)C[C@@H]2Cl)c(Cl)c1Cl` (racemic), for which the MIC is 0.18 µg/mL (≈ 0.411 µM) with Haemophilus influenzae; 0.044 µg/mL (≈ 0.101 µM) in the data set with Streptococcus pneumoniae; 0.35 µg/mL (≈ 0.8 µM) in the data set on Staphylococcus aureus [1]; 2 µg/mL (≈ 4.57 µM) with Staphylococcus aureus [2]; 0.11 µg/mL (≈ 0.251 µM) with Moraxella catarrhalis; > 8 µg/mL with Escherichia coli [3]. In addition, the MIC with Escherichia coli [4] worked out at 0.35 µg/mL (≈ 0.8 µM). Also, the IC50 on DNA gyrase subunit B was < 10 nM. In data set [5], this molecule gave a logD of 0.75. In data set [6], the fraction unbound amounted to 0.008.
As for `Cc1[nH]c(C(=O)N[C@@H]2CCN(c3ncc(C(=O)O)s3)C[C@@H]2S(C)(=O)=O)c(Cl)c1Cl` (racemic), the MIC in the data set on Haemophilus influenzae was > 8 µg/mL; in the data set with Streptococcus pneumoniae it was > 8 µg/mL; against Streptococcus pyogenes, 8 µg/mL (≈ 16.6 µM); in the data set with Staphylococcus aureus [1] it was > 8 µg/mL; in the data set on Moraxella catarrhalis it was > 8 µg/mL; with Escherichia coli [3], > 8 µg/mL. In the data set with Escherichia coli [4], the MIC is > 8 µg/mL. The half-maximal inhibitory concentration (IC50) against DNA gyrase subunit B was < 10 nM. Also, the pH-dependent lipophilicity (logD) in [5] was -1.1. Besides, the free fraction (fraction unbound) in [6] worked out at 0.13. For the same molecule, the solubility in data set [7] is > 1000 µM.
As for `C#CCO[C@H]1CN(c2ncc(C(=O)O)s2)CC[C@H]1NC(=O)c1[nH]c(C)c(Cl)c1Cl`, the MIC was determined as 0.13 µg/mL (≈ 0.284 µM) in the data set on Haemophilus influenzae; 0.016 µg/mL (≈ 0.035 µM) in the data set on Streptococcus pneumoniae; 0.016 µg/mL (≈ 0.035 µM) in the data set with Streptococcus pyogenes; 0.25 µg/mL (≈ 0.547 µM) in the data set with Staphylococcus aureus [1]; 0.25 µg/mL (≈ 0.547 µM) in the data set on Staphylococcus aureus [2]; 0.016 µg/mL (≈ 0.035 µM) with Moraxella catarrhalis. Also, the results for the MIC in the data set with Escherichia coli [3] and with Escherichia coli [4] were > 8 µg/mL and 0.13 µg/mL (≈ 0.284 µM), respectively. In addition, the 50% inhibitory concentration (IC50) against DNA gyrase subunit B is < 10 nM. This molecule returned a logD in data set [5] of 0.44. This molecule also displayed a fraction unbound in data set [6] of 0.03. In addition, the solubility in [7] was > 1000 µM.
Take `CO[C@H]1CO[C@@]2(CN(c3ncc(C(=O)O)s3)CC[C@H]2NC(=O)c2[nH]c(C)c(Cl)c2Cl)OC1` (relative stereo): the MIC was 2 µg/mL (≈ 3.96 µM) in the data set on Haemophilus influenzae; 0.063 µg/mL (≈ 0.125 µM) in the data set on Streptococcus pneumoniae; 0.063 µg/mL (≈ 0.125 µM) against Streptococcus pyogenes; 4 µg/mL (≈ 7.91 µM) in the data set with Staphylococcus aureus [1]; 8 µg/mL (≈ 15.8 µM) in the data set with Staphylococcus aureus [2]; 1 µg/mL (≈ 1.98 µM) in the data set with Moraxella catarrhalis. In addition, the MIC in the data set on Escherichia coli [3] is > 64 µg/mL; in the data set on Escherichia coli [4], 1 µg/mL (≈ 1.98 µM). In addition, on DNA gyrase subunit B, the IC50 was < 10 nM. In addition, the logD in [5] is 0.15. The free fraction (fraction unbound) in [6] turned out to be 0.053. The solubility in data set [7] was > 1000 µM.
Consider `Cc1[nH]c(C(=O)N[C@@H]2CCN(c3ncc(C(=O)O)s3)C[C@@H]2O)c(Cl)c1Cl` (racemic), for which the MIC in the data set on Haemophilus influenzae was 1 µg/mL (≈ 2.38 µM); in the data set on Streptococcus pneumoniae, 0.5 µg/mL (≈ 1.19 µM); in the data set with Staphylococcus aureus [1] it was 16 µg/mL (≈ 38.2 µM); with Staphylococcus aureus [2], 16 µg/mL (≈ 38.2 µM); with Moraxella catarrhalis, 4 µg/mL (≈ 9.54 µM); in the data set with Escherichia coli [3], > 64 µg/mL. The MIC in the data set on Escherichia coli [4] was determined as 1 µg/mL (≈ 2.38 µM). Further, the half-inhibitory concentration (IC50) against DNA gyrase subunit B turned out to be 16 nM. Moreover, the pH-dependent lipophilicity (logD) in data set [5] was -0.67.
Regarding `C=CCO[C@H]1CN(c2ncc(C(=O)O)s2)CC[C@H]1NC(=O)c1[nH]c(C)c(Cl)c1Cl` (racemic), the MIC with Haemophilus influenzae was 0.5 µg/mL (≈ 1.09 µM); in the data set with Streptococcus pneumoniae, < 0.063 µg/mL; against Streptococcus pyogenes it was < 0.063 µg/mL; with Staphylococcus aureus [1], 0.5 µg/mL (≈ 1.09 µM); with Staphylococcus aureus [2], 1 µg/mL (≈ 2.18 µM); in the data set on Moraxella catarrhalis, < 0.063 µg/mL. The MIC was > 8 µg/mL in the data set on Escherichia coli [3] and 0.13 µg/mL (≈ 0.283 µM) in the data set on Escherichia coli [4]. The IC50 on DNA gyrase subunit B is < 10 nM.
Consider `COC[C@H]1CN(c2ncc(C(=O)O)s2)CC[C@H]1NC(=O)c1[nH]c(C)c(Cl)c1Cl` (racemic), for which the MIC with Haemophilus influenzae is > 8 µg/mL; with Streptococcus pneumoniae, 4 µg/mL (≈ 8.94 µM); in the data set with Staphylococcus aureus [1] it was > 8 µg/mL; with Moraxella catarrhalis, 2 µg/mL (≈ 4.47 µM); in the data set with Escherichia coli [3], > 8 µg/mL; with Escherichia coli [4] it was 1 µg/mL (≈ 2.24 µM). The molecule further displayed a 50% inhibitory concentration (IC50) against DNA gyrase subunit B of 54 nM. For the same molecule, the log distribution coefficient (logD) in [5] came to 0.06. Moreover, the unbound share (fraction unbound) in data set [6] was 0.052.
Take `CO[C@H]1CN(c2ncc(C(=O)O)s2)CC[C@@H]1NC(=O)c1[nH]c(C)c(Cl)c1Cl`: the MIC in the data set on Haemophilus influenzae was > 64 µg/mL; in the data set with Streptococcus pneumoniae it was 64 µg/mL (≈ 148 µM); in the data set with Staphylococcus aureus [1], > 64 µg/mL; in the data set on Staphylococcus aureus [2] it was > 64 µg/mL; in the data set with Moraxella catarrhalis it was 64 µg/mL (≈ 148 µM); in the data set on Escherichia coli [3], > 64 µg/mL. Also, the MIC in the data set on Escherichia coli [4] is 64 µg/mL (≈ 148 µM). Besides, the 50% inhibitory concentration (IC50) against DNA gyrase subunit B worked out at 6400 nM.

By IC50 is commonly meant the concentration that inhibits the measured activity by half. For orientation: logD means the decadic logarithm of the distribution of all forms, ionised or not, between an organic phase and buffer at a given pH. The term fraction unbound denotes free concentration divided by total concentration. Usually solubility stands for how much of the substance goes into solution per volume. The low end stands for a poorly soluble substance, the high end for a readily soluble substance.
